Experiments:
albumin = conditions: after s.c. administration and absorption into the circulation; cited from earlier work
[1] = tested on: individuals with type 2 diabetes; test: Safety assessments; format: in vivo, human; conditions: all injection regions; N (%) of 25
Method in brief: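 Over three treatment periods, 25 participants with type 2 diabetes each received one 5.6 U/kg s.c. dose per region (thigh, abdomen, upper arm), stayed in-house to 60 h, and underwent a 36–60 h glucose clamp at 7.5 mmol/L. Monitoring covered adverse events, labs, vital signs and examination. Hypoglycaemia levels: 1, plasma glucose <3.9 and ≥3.0 mmol/L; 2, <3.0 mmol/L; 3, severe cognitive impairment needing assistance.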

Pharmacokinetics = format: in vivo, human; conditions: single s.c. dose 5.6 U/kg; p < 0.001

In the case of insulin icodec, the Binding to albumin (albumin) is listed as “binds strongly to albumin”, the “Participants reporting adverse events” value [1] is listed as 12 (48%) participants and the “Cmax after single dose higher for upper arm versus thigh” value (Pharmacokinetics) is listed as 24%.
